In ChEMBL document CHEMBL1156620, “Structure-activity relationship studies on a novel class of antiproliferative agents derived from Lavendustin A. Part I: Ring A modifications” (Bioorg Med Chem, 2008):

Tests used:
[1] = test system: HaCaT; experiment: Antiproliferative activity against human HaCaT cells after 3 days by sulforhodamine B assay; format: functional, cell-based; conditions: 72 h
Method in brief: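 HaCaT keratinocytes kept in DMEM with 5% FCS, trypsinized and seeded at 4000 cells/0.2 mL/well in 96-well plates. Medium swapped after 24 h for fresh medium with graded compound concentrations. Proliferation read by sulforhodamine B colorimetry after 3 days. IC50 taken as the average of at least two independent measurements.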

[2] = test system: HaCaT; experiment: Antimitotic activity against human HaCaT cells assessed as mitotic index at 0.2 uM after 20 hrs; format: functional
Method in brief: (§1)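 HaCaT cells grown in DMEM with 5% FCS, seeded in chamber slides at 24000 cells/0.4 ml/well. After 24 h, medium replaced with fresh medium containing the stated compound concentration, then 20 h incubation. Cells fixed in 90% acetone for 5 min at room temperature. DNA stained with DAPI (0.5 μg/ml, 1 h, RT). Metaphase-arrested cells scored by fluorescence microscopy, at least 300 cells per concentration. Mitotic index = 100% × mitotic/total cells.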

[3] = molecular target: Tubulin (Sus scrofa, UniProt P02554+P02550); experiment: Inhibition of pig brain tubulin polymerization
Method in brief: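 Pig brain tubulin purified by three warm/cold assembly cycles in 1 M monosodium glutamate pH 6.6 with 1 mM GTP. Compound (DMSO, 4% v/v final) preincubated with tubulin 15 min at 30 °C in 0.8 M glutamate pH 6.6 without GTP. Samples then chilled, given GTP, and shifted from 0 °C to 30 °C. Turbidity read at 350 nm. IC50 is 50% inhibition of polymerization extent at 20 min, by linear interpolation.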

[4] = molecular target: Tubulin (Sus scrofa) (UniProt P02554+P02550); experiment: Binding affinity to pig brain tubulin at 10 uM after 15 mins relative to control
[5] = test system: HaCaT; experiment: Antimitotic activity against human HaCaT cells assessed as mitotic index at 0.4 uM after 20 hrs; format: functional; method in brief: as §1
[6] = test system: HaCaT; experiment: Antimitotic activity against human HaCaT cells assessed as mitotic index at 100 uM after 20 hrs; format: functional; method in brief: as §1
[7] = test system: HaCaT; experiment: Antimitotic activity against human HaCaT cells assessed as mitotic index at 1 uM after 20 hrs; format: functional; method in brief: as §1
[8] = test system: HaCaT; experiment: Antimitotic activity against human HaCaT cells assessed as mitotic index at 2 uM after 20 hrs; format: functional; method in brief: as §1
[9] = test system: HaCaT; experiment: Antimitotic activity against human HaCaT cells assessed as mitotic index at 3 uM after 20 hrs; format: functional; method in brief: as §1
[10] = test system: HaCaT; experiment: Antimitotic activity against human HaCaT cells assessed as mitotic index at 10 uM after 20 hrs; format: functional; method in brief: as §1
[11] = test system: HaCaT; experiment: Antimitotic activity against human HaCaT cells assessed as mitotic index at 30 uM after 20 hrs; format: functional; method in brief: as §1
[12] = test system: HaCaT; experiment: Antimitotic activity against human HaCaT cells assessed as mitotic index at 0.5 uM after 20 hrs; format: functional; method in brief: as §1
[13] = test system: HaCaT; experiment: Antimitotic activity against human HaCaT cells assessed as mitotic index at 20 uM after 20 hrs; format: functional; method in brief: as §1
[14] = test system: HaCaT; experiment: Antimitotic activity against human HaCaT cells assessed as mitotic index at 50 uM after 20 hrs; format: functional; method in brief: as §1
[15] = test system: HaCaT; experiment: Antimitotic activity against human HaCaT cells assessed as mitotic index at 1.5 uM after 20 hrs; format: functional; method in brief: as §1
[16] = test system: HaCaT; experiment: Antimitotic activity against human HaCaT cells assessed as mitotic index at 2.5 uM after 20 hrs; format: functional; method in brief: as §1

Chain of Tubulin (Sus scrofa) (P02550 whole entry, looked up): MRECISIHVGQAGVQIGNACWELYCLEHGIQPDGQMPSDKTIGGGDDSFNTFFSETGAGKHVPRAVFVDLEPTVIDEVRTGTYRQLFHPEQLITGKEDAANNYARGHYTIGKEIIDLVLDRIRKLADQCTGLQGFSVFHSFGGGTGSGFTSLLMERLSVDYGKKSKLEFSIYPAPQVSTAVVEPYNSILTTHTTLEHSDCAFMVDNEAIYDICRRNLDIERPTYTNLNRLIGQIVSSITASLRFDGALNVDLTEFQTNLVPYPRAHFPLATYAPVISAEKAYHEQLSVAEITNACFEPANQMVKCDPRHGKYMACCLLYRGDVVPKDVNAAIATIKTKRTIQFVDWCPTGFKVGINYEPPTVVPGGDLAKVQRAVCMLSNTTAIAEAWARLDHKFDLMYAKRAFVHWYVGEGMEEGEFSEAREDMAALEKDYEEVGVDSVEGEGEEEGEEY
Chain of Tubulin (Sus scrofa) (P02554 whole entry, looked up): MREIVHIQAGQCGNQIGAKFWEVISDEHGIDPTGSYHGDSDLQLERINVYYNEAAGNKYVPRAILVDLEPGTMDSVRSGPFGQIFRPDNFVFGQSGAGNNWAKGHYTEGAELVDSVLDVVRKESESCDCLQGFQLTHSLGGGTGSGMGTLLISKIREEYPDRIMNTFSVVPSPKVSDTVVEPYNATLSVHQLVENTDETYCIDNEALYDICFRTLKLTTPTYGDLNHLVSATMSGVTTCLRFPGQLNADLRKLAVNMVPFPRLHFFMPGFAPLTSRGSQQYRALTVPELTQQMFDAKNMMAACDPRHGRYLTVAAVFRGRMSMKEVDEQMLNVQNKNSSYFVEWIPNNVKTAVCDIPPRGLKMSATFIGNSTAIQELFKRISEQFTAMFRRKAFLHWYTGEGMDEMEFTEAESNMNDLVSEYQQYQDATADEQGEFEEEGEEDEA

With `COC(=O)c1cc(CCc2cc(OC)ccc2OC)ccc1O` the IC50 [1] was 47 nM, the Activity [2] was 36% and the IC50 [3] was 1 µM. It also gave an Activity [4] of 43%.

For `COC(=O)c1cc(CCc2c(OC)cccc2OC)ccc1O`, the Activity [5] was 24% and the IC50 [1] was 110 nM.

`COC(=O)c1cc(CCc2cccc(OC)c2OC)ccc1O` showed an IC50 [1] of 33000 nM and an Activity [6] of 3.7%.

`CCc1cccc(OC)c1CCc1ccc(O)c(C(=O)OC)c1` gave an IC50 [1] of 200 nM and an Activity [7] of 50%.

`COC(=O)c1cc(CCc2cc(OC)ccc2O)ccc1O` gave an IC50 [1] of 1100 nM and an Activity [8] of 27%.

Compound `CCOc1ccc(OCC)c(CCc2ccc(O)c(C(=O)OC)c2)c1` has an IC50 [1] of 380 nM and an Activity [9] of 20%.

`COC(=O)c1cc(CCc2c(OC)ccc(OC)c2OC)ccc1O` was tested, and the IC50 [1] was 3500 nM and the Activity [10] was 25%.

`COC(=O)c1cc(CCc2cc(C(C)=O)ccc2OC)ccc1O` gave an IC50 [1] of 660 nM and an Activity [8] of 26%.

`CCc1ccc(CC)c(CCc2ccc(O)c(C(=O)OC)c2)c1` showed an IC50 [1] of 650 nM and an Activity [8] of 30%.

`COC(=O)c1cc(CCc2cc(OC)c(OC)c(OC)c2)ccc1O` was tested, and the IC50 [1] was 3500 nM and the Activity [10] was 18%.

With `COC(=O)c1cc(CCc2ccc3c(c2)OCO3)ccc1O` the IC50 [1] was 36000 nM and the Activity [6] was 2.9%.

`COC(=O)c1cc(CCc2ccccc2OC)ccc1O` showed an Activity [11] of 16% and an IC50 [1] of 20000 nM.

In the case of `CCc1ccc(OC)c(CCc2ccc(O)c(C(=O)OC)c2)c1`, the IC50 [1] is reported as 430 nM and the Activity [7] is reported as 44%.

With `CCOc1ccc(OC)c(CCc2ccc(O)c(C(=O)OC)c2)c1` the IC50 [1] was 540 nM and the Activity [12] was 31%.

`COC(=O)c1cc(CCc2cc(OC)ccc2N(C)C)ccc1O` showed an IC50 [1] of 650 nM and an Activity [9] of 42%.

With `COC(=O)c1cc(CCc2cc(O)ccc2OC)ccc1O` the IC50 [1] was 8700 nM and the Activity [13] was 57%.

`COC(=O)c1cc(CCc2cc(OC(C)=O)ccc2OC(C)=O)ccc1O` was tested, and the IC50 [1] was 24000 nM.

In the case of `COC(=O)c1cc(CCc2cc(O)ccc2O)ccc1O`, the IC50 [1] is reported as 21000 nM and the Activity [14] is reported as 2.2%.

`COC(=O)c1cc(CCc2cc(OC)ccc2Br)ccc1O` showed an IC50 [1] of 210 nM and an Activity [7] of 20%.

In the case of `CCc1ccc(OC)cc1CCc1ccc(O)c(C(=O)OC)c1`, the Activity [5] is reported as 47% and the IC50 [1] is reported as 130 nM.

Compound `COC(=O)c1cc(CCc2cc(OC)ccc2C(C)=O)ccc1O` has an IC50 [1] of 41 nM and an Activity [15] of 46%.

`COC(=O)c1cc(CCc2cc(SC)ccc2OC)ccc1O` was tested, and the IC50 [1] was 860 nM and the Activity [16] was 37%.

Work on `COC(=O)c1cc(CCc2cc(Cl)ccc2OC)ccc1O` yielded an Activity [11] of 27% and an IC50 [1] of 6900 nM.

`COC(=O)c1cc(CCc2cc(N(C)C)ccc2OC)ccc1O` gave an IC50 [1] of 920 nM and an Activity [16] of 28%.

`COC(=O)c1cc(CCc2cccc(OC)c2)ccc1O` gave an IC50 [1] of 37000 nM and an Activity [6] of 36%.

With `COC(=O)c1cc(CCc2ccc(OC)cc2OC)ccc1O` the IC50 [1] was 19000 nM and the Activity [6] was 7.2%.

For `COC(=O)c1cc(CCc2cc(OC)c(C(C)(C)C)cc2C(C)=O)ccc1O`, the IC50 [1] was 8200 nM and the Activity [6] was 4.4%.

`CCOc1ccc(OC)cc1CCc1ccc(O)c(C(=O)OC)c1` showed an IC50 [1] of 120 nM and an Activity [2] of 38%.
